# Data reported in ChEMBL document CHEMBL4130545, “Lupane-Type Triterpenes of Phoradendron vernicosum” (J Nat Prod, 2017).
# Key:
# KB [1] = test: Cytotoxic activity in human KB cells by sulforhodamine B assay; assay type: functional
# Outline: (§1)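 Cell lines grown in D-MEM with 10% (v/v) FBS, 100 U/mL penicillin G and 100 μg/mL streptomycin at 37 °C, 5% CO2, 95% humidity. Cytotoxicity was measured by the Skehan method. CC50 was taken as the concentration that reduces cell growth by 50%. Docetaxel served as positive control, and each test was run in triplicate.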
# MCF7 [2] = test: Antiproliferative activity in human MCF7 cells by sulforhodamine B assay; assay type: functional, cell-based
# Outline: (§2)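 Cells grown in D-MEM with 10% (v/v) FBS, 100 U/mL penicillin G and 100 μg/mL streptomycin, at 37 °C under 5% CO2 and 95% humidity. Cytotoxic and antiproliferative effects were measured by the sulforhodamine B method of Skehan et al. CC50 (cytotoxic) or IC50 (antiproliferative) is the concentration giving 50% growth reduction. Docetaxel was the positive control. Triplicate tests.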
# MCF7 [3] = test: Cytotoxic activity in human MCF7 cells by sulforhodamine B assay; assay type: functional; outline: as §1
# SiHa [4] = test: Cytotoxic activity in human SiHa cells by sulforhodamine B assay; assay type: functional; outline: as §1
# HEp-2 [5] = test: Cytotoxic activity in human Hep2 cells by sulforhodamine B assay; assay type: functional; outline: as §1
# [6] = Selectivity index, ratio of cytotoxic CC50 for African green monkey Vero cells to cytotoxic CC50 for human DU145 cells; assay type: toxicity; conditions: Vero cells versus DU145 cells, read-out: Selectivity Index
# Outline: (§3)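 Selectivity index for harmfulness to normal cells: the normal-cell (Vero or HEK293) CC50 or IC50 over the cancer-cell value from the same assay type. Each value is from sulforhodamine B growth-reduction tests done in triplicate in D-MEM/10% FBS at 37 °C, 5% CO2.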
# MDA-MB-231 [7] = test: Cytotoxic activity in human MDA-MB-231 cells by sulforhodamine B assay; assay type: functional; outline: as §1
# [8] = Selectivity index, ratio of cytotoxic CC50 for African green monkey Vero cells to cytotoxic CC50 for human KB cells; assay type: toxicity; conditions: Vero cells versus KB cells, read-out: Selectivity Index; outline: as §3
# HeLa [9] = test: Cytotoxic activity in human HeLa cells by sulforhodamine B assay; assay type: functional; outline: as §1
# [10] = Selectivity index, ratio of antiproliferative IC50 for African green monkey Vero cells to antiproliferative IC50 for human SiHa cells; assay type: toxicity; conditions: Vero cells versus SiHa cells, read-out: Ratio IC50; outline: as §3
# [11] = Selectivity index, ratio of cytotoxic CC50 for African green monkey Vero cells to cytotoxic CC50 for human MCF7 cells; assay type: toxicity; conditions: Vero cells versus MCF7 cells, read-out: Selectivity Index; outline: as §3
# [12] = Selectivity index, ratio of antiproliferative IC50 for African green monkey Vero cells to antiproliferative IC50 for human Hep2 cells; assay type: toxicity; conditions: Vero cells versus Hep2 cells, read-out: Ratio IC50; outline: as §3
# [13] = Selectivity index, ratio of antiproliferative IC50 for African green monkey Vero cells to antiproliferative IC50 for human MCF7 cells; assay type: toxicity; conditions: Vero cells versus MCF7 cells, read-out: Ratio IC50; outline: as §3
# [14] = Selectivity index, ratio of cytotoxic CC50 for African green monkey Vero cells to cytotoxic CC50 for human MDA-MB-231 cells; assay type: toxicity; conditions: Vero cells versus MDA-MB-231 cells, read-out: Selectivity Index; outline: as §3
# HeLa [15] = test: Antiproliferative activity in human HeLa cells by sulforhodamine B assay; assay type: functional, cell-based; outline: as §2
# [16] = Selectivity index, ratio of cytotoxic CC50 for African green monkey Vero cells to cytotoxic CC50 for human SiHa cells; assay type: toxicity; conditions: Vero cells versus SiHa cells, read-out: Selectivity Index; outline: as §3
# KB [17] = test: Antiproliferative activity in human KB cells by sulforhodamine B assay; assay type: functional, cell-based; outline: as §2
# [18] = Cytotoxic activity in African green monkey Vero cells by sulforhodamine B assay; assay type: cell-based; conditions: chlorocebus sabaeus; outline: as §2
# [19] = Cytotoxic activity in HEK293 cells by sulforhodamine B assay; assay type: cell-based; conditions: human; outline: as §2
# HEp-2 [20] = test: Antiproliferative activity in human Hep2 cells by sulforhodamine B assay; assay type: functional, cell-based; outline: as §2
# [21] = Selectivity index, ratio of antiproliferative IC50 for African green monkey Vero cells to antiproliferative IC50 for human KB cells; assay type: toxicity; conditions: Vero cells versus KB cells, read-out: Ratio IC50; outline: as §3
# HEK293 = test: Antiproliferative activity in HEK293 cells by sulforhodamine B assay; assay type: cell-based; conditions: Homo sapiens; outline: as §2
# DU-145 [22] = test: Antiproliferative activity in human DU145 cells by sulforhodamine B assay; assay type: functional, cell-based; outline: as §2
# MDA-MB-231 [23] = test: Antiproliferative activity in human MDA-MB-231 cells by sulforhodamine B assay; assay type: functional, cell-based; outline: as §2
# DU-145 [24] = test: Cytotoxic activity in human DU145 cells by sulforhodamine B assay; assay type: functional; outline: as §1
# Vero = test: Antiproliferative activity in African green monkey Vero cells by sulforhodamine B assay; assay type: cell-based; conditions: Chlorocebus sabaeus; outline: as §2
# SiHa [25] = test: Antiproliferative activity in human SiHa cells by sulforhodamine B assay; assay type: functional, cell-based; outline: as §2
# [26] = Selectivity index, ratio of antiproliferative IC50 for African green monkey Vero cells to antiproliferative IC50 for human HeLa cells; assay type: toxicity; conditions: Vero cells versus HeLa cells, read-out: Ratio IC50; outline: as §3
# [27] = Selectivity index, ratio of cytotoxic CC50 for African green monkey Vero cells to cytotoxic CC50 for human HeLa cells; assay type: toxicity; conditions: Vero cells versus HeLa cells, read-out: Selectivity Index; outline: as §3
# [28] = Selectivity index, ratio of cytotoxic CC50 for African green monkey Vero cells to cytotoxic CC50 for human Hep2 cells; assay type: toxicity; conditions: Vero cells versus Hep2 cells, read-out: Selectivity Index
SMILES,CC50 (KB [1]),IC50 (MCF7 [2]),CC50 (MCF7 [3]),CC50 (SiHa [4]),CC50 (HEp-2 [5]),CC50 (MDA-MB-231 [7]),CC50 (HeLa [9]),selectivity ratio [10],selectivity ratio [11],IC50 (HeLa [15]),IC50 (KB [17]),CC50 [18],CC50 [19],IC50 (HEp-2 [20]),IC50 (HEK293),IC50 (DU-145 [22]),IC50 (MDA-MB-231 [23]),CC50 (DU-145 [24]),IC50 (Vero),IC50 (SiHa [25]),further results
C=C(C)[C@@H]1CC[C@]2(C(=O)O)CC[C@]3(C)[C@H](CC[C@@H]4[C@@]5(C)CC[C@@H](O)[C@](C)(CO)[C@@H]5CC[C@]43C)[C@@H]12,24.1 to 500 µM,48.9 to 500 µM,31.7 to 98.5 µM,20.3 to 110 µM,> 500 µM,71.2 to 91.1 µM,120 to 153 µM,1.6,3,> 500 µM,12.5 to 500 µM,> 500 µM,95.8 to 500 µM,75.2 to 500 µM,95.5 to 500 µM,> 500 µM,169 to 500 µM,53.1 to 97.2 µM,> 500 µM,57.8 to 500 µM,selectivity ratio [6]: 1.8; selectivity ratio [8]: 18.3; selectivity ratio [12]: 1.3; selectivity ratio [13]: 1.9; selectivity ratio [14]: 1.3; selectivity ratio [16]: 4.7; selectivity ratio [21]: 18.3
C=C(C)[C@@H]1CC[C@]2(C(=O)O)CC[C@]3(C)[C@H](CC[C@@H]4[C@@]5(C)CC[C@@H](O)C(C)(C)[C@@H]5CC[C@]43C)[C@@H]12 [EPIBETULINIC ACID],> 500 µM,91.6 µM,154 µM,113 µM,> 500 µM,> 500 µM,118 µM,1,0.7,91.8 µM,> 500 µM,107 µM,> 500 µM,> 500 µM,> 500 µM,> 500 µM,> 500 µM,> 500 µM,117 µM,117 µM,selectivity ratio [26]: 1.3; selectivity ratio [13]: 1.2; selectivity ratio [27]: 0.9; selectivity ratio [16]: 0.9
C=C(C)[C@@H]1CC[C@]2(C(=O)O)CC[C@]3(C)[C@H](CC[C@@H]4[C@@]5(C)CCC(=O)C(C)(C)[C@@H]5CC[C@]43C)[C@@H]12 [BETUNOLIC ACID],> 500 µM,> 500 µM,> 500 µM,117 µM,> 500 µM,60.9 µM,> 500 µM,,,> 500 µM,> 500 µM,> 500 µM,> 500 µM,> 500 µM,> 500 µM,> 500 µM,> 500 µM,139 µM,> 500 µM,> 500 µM,
C=C(C)[C@@H]1CC[C@]2(CO)CC[C@]3(C)[C@H](CC[C@@H]4[C@@]5(C)CC[C@H](O)C(C)(C)[C@@H]5CC[C@]43C)[C@@H]12 [BETULIN],> 500 µM,> 500 µM,> 500 µM,> 500 µM,> 500 µM,> 500 µM,> 500 µM,,,> 500 µM,> 500 µM,> 500 µM,> 500 µM,> 500 µM,> 500 µM,137 µM,> 500 µM,162 µM,> 500 µM,> 500 µM,
C=C(C)[C@@H]1CC[C@]2(CO)CC[C@]3(C)[C@H](CC[C@@H]4[C@@]5(C)CCC(=O)C(C)(C)[C@@H]5CC[C@]43C)[C@@H]12 [BETULONE],> 500 µM,> 500 µM,> 500 µM,197 µM,> 500 µM,136 µM,136 µM,,,> 500 µM,> 500 µM,> 500 µM,> 500 µM,> 500 µM,> 500 µM,> 500 µM,> 500 µM,102 µM,> 500 µM,> 500 µM,
C=C(C=O)[C@@H]1CC[C@]2(C(=O)O)CC[C@]3(C)[C@H](CC[C@@H]4[C@@]5(C)CC[C@@H](O)[C@](C)(CO)[C@@H]5CC[C@]43C)[C@@H]12,> 500 µM,> 500 µM,> 500 µM,92.2 µM,> 500 µM,106 µM,182 µM,,,106 µM,> 500 µM,> 500 µM,> 500 µM,> 500 µM,> 500 µM,89.7 µM,123 µM,52.6 µM,> 500 µM,127 µM,
CC1(C)CC[C@]2(C(=O)O)CC[C@]3(C)C(=CC[C@@H]4[C@@]5(C)CC[C@H](O)C(C)(C)[C@@H]5CC[C@]43C)[C@@H]2C1 [OLEANOLIC_ACID],> 500 µM,> 500 µM,> 500 µM,109 µM,> 500 µM,106 µM,> 500 µM,,,204 µM,> 500 µM,> 500 µM,> 500 µM,> 500 µM,> 500 µM,124 µM,134 µM,65.6 µM,> 500 µM,110 µM,
C=C(C)[C@@H]1CC[C@]2(C)CC[C@]3(C)[C@H](CC[C@@H]4[C@@]5(C)CCC(=O)C(C)(C)[C@@H]5CC[C@]43C)[C@@H]12 [LUPENONE],> 500 µM,> 500 µM,> 500 µM,> 500 µM,> 500 µM,> 500 µM,> 500 µM,,,> 500 µM,> 500 µM,> 500 µM,> 500 µM,> 500 µM,> 500 µM,> 500 µM,> 500 µM,> 500 µM,> 500 µM,> 500 µM,
C=C(C)[C@@H]1CC[C@]2(C(=O)O)CC[C@]3(C)[C@H](CC[C@@H]4[C@@]5(C)CC[C@H]6OC(C)(C)OC[C@]6(C)[C@@H]5CC[C@]43C)[C@@H]12,10.2 µM,> 500 µM,84.6 µM,> 500 µM,32.4 µM,> 500 µM,> 500 µM,11.3,5,> 500 µM,16.4 µM,> 500 µM,420 µM,> 500 µM,656 µM,> 500 µM,> 500 µM,> 500 µM,> 500 µM,58.2 µM,selectivity ratio [8]: 41; selectivity ratio [28]: 13; selectivity ratio [21]: 39.9
